Test system: Aorta
Assay: Vasorelaxation activity in Sprague-Dawley rat aortic assessed as inhibition of phenylephrin-induced contraction
Type: functional, tissue-based
Procedure, shortened: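 Endothelium-intact aortic rings from adult male rats (280–320 g) held isometrically at 1.8 g passive tension for 60 min; endothelium confirmed by >98% relaxation to acetylcholine (3 µM). Tonic contraction to phenylephrine (0.3 µM) set as 100%. Compound added cumulatively, 0.01–100 µM, one curve per ring. IC50 taken from percent-relaxation curves; mean ± SE of n independent experiments.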

Compound | IC50 [µM]
COC1=C[C@@]23CCN(C)[C@@H](Cc4cc(OC)c(OC)cc42)C3=CC1=O | 28.9
COc1cc(-c2oc3cc(O)cc(O)c3c(=O)c2O[C@@H]2O[C@H](CO)[C@@H](O)[C@H](O)[C@H]2O)ccc1O | 23.6
COc1ccc2c(c1OC)-c1c3c(c(OC)c4c1[C@H](C2)NCC4)OCO3 | 16.5
COC1=C[C@@]23CCN(C)[C@@H](Cc4ccc(OC)c(O)c42)C3=CC1=O | 32.8
COc1ccc2c(c1C(=O)O)-c1c3c(c(OC)c4c1[C@H](C2)NCC4)OCO3 [CASSYTHIC ACID] | 2.48
COc1cc2c(cc1O)C[C@@H]1NCCc3c(OC)c4c(c-2c31)OCO4 [CASSYTHINE] | 0.09
COc1cc2c(cc1OC)-c1c3c(cc4c1[C@H](C2)N(C)CC4)OCO3 [DICENTRINE] | 0.08
COc1cc2c(cc1O)C(=O)c1nccc3c(OC)c4c(c-2c13)OCO4 [ISOFILIFORMINE] | 32
COc1cc(-c2oc3cc(O)cc(O)c3c(=O)c2O[C@@H]2O[C@H](CO[C@@H]3O[C@@H](C)[C@H](O)[C@@H](O)[C@H]3O)[C@@H](O)[C@H](O)[C@H]2O)ccc1O [NARCISSIN] | 16.8
CN1CCc2cc3c(c4c2[C@@H]1Cc1cc2c(cc1-4)OCO2)OCO3 [NEOLITSINE] | 0.29

Reference: ChEMBL document CHEMBL1144774, “Vasorelaxing alkaloids and flavonoids from Cassytha filiformis” (J Nat Prod, 2008)
